{
  "source": "ChEMBL document CHEMBL1121487",
  "about": "“Fluorinated pyrimidine nucleosides. 4. Synthesis and antitumor testing of a series of 2',5'-dideoxy- and 2',3',5'-trideoxynucleosides of 5-fluorouracil” (1980)",
  "key": {"Sarcoma-180 [1]": {"system": "Sarcoma-180", "assay": "Percent reduction against sarcoma 180J tumor growth in mice when administered intraperitoneally at dose 100 mg/kg", "format": "functional, Mus musculus", "details": "route intraperitoneal", "in_short": "(§1)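 Sarcoma 180J tumor model in mice, with eight intraperitoneal doses per schedule (mg/kg ip × 8). Read-out is percent reduction in tumor growth. Toxicity was tracked as the number of surviving mice out of the number tested, with group sizes of 8 to 24 mice.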"}, "[2]": {"assay": "Antitumor activity against sarcoma 180J infected mice was evaluated as ratio of number of survivors to the number of tested animals at dose 200 mg/kg, ip; 12/16", "format": "functional", "in_short": "(§2)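 Mice bearing sarcoma 180J were dosed intraperitoneally eight times (mg/kg per dose, ×8). Read-outs were percent reduction in tumor growth and the number of mice surviving out of the number tested at each dose level. Mouse deaths were taken as toxicity.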"}, "Sarcoma-180 [3]": {"system": "Sarcoma-180", "assay": "Percent reduction against sarcoma 180J tumor growth in mice when administered intraperitoneally at dose 200 mg/kg", "format": "functional, Mus musculus", "details": "route intraperitoneal", "in_short": "as §1"}, "[4]": {"assay": "Antitumor activity against sarcoma 180J infected mice was evaluated as ratio of number of survivors to the number of tested animals at dose 100 mg/kg, ip; 7/8", "format": "functional", "in_short": "as §2"}, "[5]": {"assay": "Antitumor activity against sarcoma 180J infected mice was evaluated as ratio of number of survivors to the number of 8 tested animals at dose 200 mg/kg, ip; 8/8", "format": "functional", "in_short": "as §2"}, "[6]": {"assay": "Antitumor activity against sarcoma 180J infected mice was evaluated as ratio of number of survivors to the number of tested animals at dose 200 mg/kg, ip; 8/8", "format": "functional", "in_short": "as §2"}, "[7]": {"assay": "Antitumor activity against sarcoma 180J infected mice was evaluated as ratio of number of survivors to the number of tested animals at dose 200 mg/kg, ip; 15/16"}, "[8]": {"assay": "Antitumor activity against sarcoma 180J infected mice was evaluated as ratio of number of survivors to the number of tested animals at dose 25 mg/kg, ip; 16/16", "format": "functional", "in_short": "as §2"}, "[9]": {"assay": "Antitumor activity against sarcoma 180J infected mice was evaluated as ratio of number of survivors to the number of tested animals at dose 50 mg/kg, ip; 16/16", "format": "functional", "in_short": "as §2"}, "[10]": {"assay": "Antitumor activity against sarcoma 180J infected mice was evaluated as ratio of number of survivors to the number of tested animals at dose 200 mg/kg, ip; 11/16", "format": "functional", "in_short": "as §2"}, "[11]": {"assay": "Antitumor activity against sarcoma 180J infected mice was evaluated as ratio of number of survivors to the number of tested animals at dose 100 mg/kg, ip; 18/24", "format": "functional", "in_short": "as §2"}, "[12]": {"assay": "Antitumor activity against sarcoma 180J infected mice was evaluated as ratio of number of survivors to the number of tested animals at dose 12.5 mg/kg, ip; 8/8", "format": "functional", "in_short": "as §2"}, "Sarcoma-180 [13]": {"system": "Sarcoma-180", "assay": "(§3) Percent reduction against sarcoma 180J tumor growth in mice when administered intraperitoneally at dose 25 mg/kg", "format": "functional, Mus musculus", "details": "route intraperitoneal", "in_short": "as §1"}, "Sarcoma-180 [14]": {"system": "Sarcoma-180", "assay": "Percent reduction against sarcoma 180J tumor growth in mice when administered intraperitoneally at dose 12.5 mg/kg", "format": "functional, Mus musculus", "details": "route intraperitoneal", "in_short": "as §1"}, "Sarcoma-180 [15]": {"system": "Sarcoma-180", "assay": "Percent reduction against sarcoma 180J tumor growth in mice when administered intraperitoneally at dose 50 mg/kg", "format": "functional, Mus musculus", "details": "route intraperitoneal", "in_short": "as §1"}, "[16]": {"assay": "as §3", "format": "functional, Mus musculus", "details": "route intraperitoneal", "in_short": "as §2"}, "Sarcoma-180 [17]": {"system": "Sarcoma-180", "assay": "Percent reduction against sarcoma 180J tumor growth in mice when administered intraperitoneally at dose 40 mg/kg", "format": "functional, Mus musculus", "details": "route intraperitoneal", "in_short": "as §2"}, "[18]": {"assay": "Antitumor activity against sarcoma 180J infected mice was evaluated as ratio of number of survivors to the number of tested animals at dose 40 mg/kg, ip; 17/24", "format": "functional", "in_short": "as §2"}, "[19]": {"assay": "Antitumor activity against sarcoma 180J infected mice was evaluated as ratio of number of survivors to the number of tested animals at dose 25 mg/kg, ip; 22/22", "format": "functional", "in_short": "as §2"}, "[20]": {"assay": "Antitumor activity against sarcoma 180J infected mice was evaluated as ratio of number of survivors to the number of tested animals at dose 100 mg/kg, ip; 15/16", "format": "functional", "in_short": "as §2"}},
  "data": [
    {"smiles": "CC1CC[C@H](n2cc(F)c(=O)[nH]c2=O)O1", "note": "(stereo partly drawn)", "values": [
      {"measurement": "Reduction", "setting": "Sarcoma-180 [1]", "value": 35, "unit": "%"},
      {"measurement": "Ratio", "setting": "[2]", "value": 12},
      {"measurement": "Reduction", "setting": "Sarcoma-180 [3]", "value": 81, "unit": "%"},
      {"measurement": "Ratio", "setting": "[4]", "value": 7}
    ]},
    {"smiles": "C[C@H]1O[C@@H]2C[C@H]1Oc1ncc(F)c(=O)n12", "values": [
      {"measurement": "Ratio", "setting": "[5]", "value": 8},
      {"measurement": "Reduction", "setting": "Sarcoma-180 [3]", "value": 28, "unit": "%"}
    ]},
    {"smiles": "C[C@H]1O[C@@H](n2cc(F)c(=O)[nH]c2=O)C[C@H]1O", "values": [
      {"measurement": "Reduction", "setting": "Sarcoma-180 [3]", "value": 6, "unit": "%"},
      {"measurement": "Ratio", "setting": "[6]", "value": 8}
    ]},
    {"smiles": "C[C@H]1O[C@@H](n2cc(F)c(=O)[nH]c2=O)C[C@@H]1O", "values": [
      {"measurement": "Ratio", "setting": "[7]", "value": 15},
      {"measurement": "Reduction", "setting": "Sarcoma-180 [3]", "value": 0, "unit": "%"}
    ]},
    {"smiles": "O=c1[nH]c(=O)n([C@H]2C[C@H](O)[C@@H](CO)O2)cc1F", "note": "[FLOXURIDINE]", "values": [
      {"measurement": "Ratio", "setting": "[8]", "value": 16},
      {"measurement": "Reduction", "setting": "Sarcoma-180 [1]", "value": 93, "unit": "%"},
      {"measurement": "Ratio", "setting": "[9]", "value": 16},
      {"measurement": "Ratio", "setting": "[10]", "value": 11},
      {"measurement": "Ratio", "setting": "[11]", "value": 18},
      {"measurement": "Ratio", "setting": "[12]", "value": 8},
      {"measurement": "Reduction", "setting": "Sarcoma-180 [13]", "value": 61, "unit": "%"},
      {"measurement": "Reduction", "setting": "Sarcoma-180 [3]", "value": 93, "unit": "%"},
      {"measurement": "Reduction", "setting": "Sarcoma-180 [14]", "value": 26, "unit": "%"},
      {"measurement": "Reduction", "setting": "Sarcoma-180 [15]", "value": 85, "unit": "%"}
    ]},
    {"smiles": "O=c1[nH]cc(F)c(=O)[nH]1", "note": "[FLUOROURACIL]", "values": [
      {"measurement": "Reduction", "setting": "[16]", "value": 38, "unit": "%"},
      {"measurement": "Reduction", "setting": "Sarcoma-180 [17]", "value": 87, "unit": "%"},
      {"measurement": "Ratio", "setting": "[18]", "value": 17},
      {"measurement": "Ratio", "setting": "[19]", "value": 22}
    ]},
    {"smiles": "O=c1[nH]c(=O)n(C2CCCO2)cc1F", "note": "(stereo not drawn) [TEGAFUR]", "values": [
      {"measurement": "Reduction", "setting": "Sarcoma-180 [1]", "value": 46, "unit": "%"},
      {"measurement": "Ratio", "setting": "[2]", "value": 12},
      {"measurement": "Reduction", "setting": "Sarcoma-180 [3]", "value": 81, "unit": "%"},
      {"measurement": "Ratio", "setting": "[20]", "value": 15}
    ]}
  ]
}
